Laboratory results taken from ChEMBL document CHEMBL3259614, “Design, synthesis, and structure-activity relationship studies of novel fused heterocycles-linked triazoles with good activity and water solubility” (J Med Chem, 2014).
In brackets after ≈: the same amount, converted by molar mass.

Columns and labels:
Cryptococcus neoformans [1] = test: Ratio of voriconazole MIC to compound MIC for Cryptococcus neoformans 32609 after 72 hrs by serial dilution method; type: functional
Candida albicans [2] = test: Ratio of fluconazole MIC to compound MIC for fluconazole-resistant Candida albicans J18 after 24 hrs by serial dilution method; type: functional
Candida albicans [3] = test: Antimicrobial activity against fluconazole-resistant Candida albicans J38 after 24 hrs by serial dilution method; type: functional; conditions: J38, 24 h
In short: (§1)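 Broth serial-dilution MIC in 96-well plates following NCCLS guidance. Compounds were dissolved in DMSO and serially diluted in growth medium. Clinical isolates came from a hospital collection. […] C. parapsilosis ATCC 22019 served as the quality-control strain in each assay.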

Candida parapsilosis [4] = test: Ratio of ravuconazole MIC to compound MIC for Candida parapsilosis 22019 after 24 hrs by serial dilution method; type: functional
Cryptococcus neoformans [5] = test: Ratio of ravuconazole MIC to compound MIC for Cryptococcus neoformans 32609 after 72 hrs by serial dilution method; type: functional
Candida albicans [6] = test: Antimicrobial activity against Candida albicans Y0109 after 24 hrs by serial dilution method; type: functional; conditions: Y0109, 24 h
In short: (§2)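 Broth serial dilution MIC in 96-well plates following NCCLS/CLSI methods. Compounds were dissolved in DMSO and serially diluted in growth medium, with incubation at 35 °C. […] C. parapsilosis 22019 served as the quality-control strain in each assay.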

Candida albicans [7] = test: Ratio of fluconazole MIC to compound MIC for fluconazole-resistant Candida albicans 100 after 24 hrs by serial dilution method; type: functional
Cryptococcus neoformans [8] = test: Antimicrobial activity against Cryptococcus neoformans 32609 after 72 hrs by serial dilution method; type: functional; conditions: Cryptococcus neoformans, 32609, 72 h; in short: as §2
Candida albicans [9] = test: Antimicrobial activity against Candida albicans SC5314 after 24 hrs by serial dilution method; type: functional; conditions: SC5314, 24 h; in short: as §2
Nakaseomyces glabratus [10] = test: Antimicrobial activity against Candida glabrata 537 after 24 hrs by serial dilution method; type: functional; conditions: Nakaseomyces glabratus, 537, 24 h; in short: as §2
Nakaseomyces glabratus [11] = test: Ratio of ravuconazole MIC to compound MIC for Candida glabrata 537 after 24 hrs by serial dilution method; type: functional
Aspergillus fumigatus = test: Antimicrobial activity against Aspergillus fumigatus 7544 after 48 hrs by serial dilution method; type: functional; conditions: Aspergillus fumigatus, 7544, 48 h; in short: as §2
Candida albicans [12] = test: Ratio of fluconazole MIC to compound MIC for fluconazole-resistant Candida albicans 103 after 24 hrs by serial dilution method; type: functional
Candida parapsilosis [13] = test: Antimicrobial activity against Candida parapsilosis 22019 after 24 hrs by serial dilution method; type: functional; conditions: Lodderomyces parapsilosis, 22019, 24 h; in short: as §2
Candida parapsilosis [14] = test: Ratio of voriconazole MIC to compound MIC for Candida parapsilosis 22019 after 24 hrs by serial dilution method; type: functional
Candida albicans [15] = test: Antimicrobial activity against fluconazole-resistant Candida albicans 100 after 24 hrs by serial dilution method; type: functional; conditions: Candida albicans, 100, 24 h; in short: as §1
Nakaseomyces glabratus [16] = test: Ratio of voriconazole MIC to compound MIC for Candida glabrata 537 after 24 hrs by serial dilution method; type: functional
Candida albicans [17] = test: Antimicrobial activity against fluconazole-resistant Candida albicans 103 after 24 hrs by serial dilution method; type: functional; conditions: Candida albicans, 103, 24 h; in short: as §1
Candida albicans [18] = test: Antimicrobial activity against fluconazole-resistant Candida albicans J18 after 24 hrs by serial dilution method; type: functional; conditions: J18, 24 h; in short: as §1
Candida albicans [19] = test: Antimicrobial activity against fluconazole-resistant Candida albicans J28 after 24 hrs by serial dilution method; type: functional; conditions: J28, 24 h; in short: as §1
[20] = Aqueous solubility of the compound in hydrochloric acid solution at pH 1.2; type: physicochemical
In short: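 Excess solid was stirred for 3 h in pH 1.2 hydrochloric acid or pH 7.4 phosphate buffer, then filtered through 0.45 μm. Absorbance at the UV maximum was compared with a methanol standard, C′ = A′C/A, with values reported in mg/mL. Determined at 30 °C; mean ± SD, n = 3.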

[21] = Elimination half life in Sprague-Dawley rat liver microsomes at 0.1 uM by LC/MS/MS analysis; type: ADME; conditions: read-out: beta t1/2
In short: (§3)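 Male Sprague−Dawley rat liver microsomes (0.33 mg/mL protein) in 0.1 M Tris-HCl pH 7.4 with 5 mM MgCl₂ and 1 mM NADPH. Compound at a final 0.1 μM (0.01% DMSO, 0.005% BSA), incubated at 37 °C. Samples taken at 0, 7, 17, 30 and 60 min were quenched in methanol, and parent compound was measured by LC/MS/MS. t1/2 and Clint were then calculated.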

[22] = Cmax in Sprague-Dawley rat at 10 mg/kg, po; type: ADME, organism-based; design: dose 10 mg/kg, route oral; conditions: in vivo
In short: (§4)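 Male Sprague−Dawley rats (200−250 g), seven per group, dosed orally at 10 mg/kg or intravenously at 3 or 5 mg/kg in 5% DMSO + 5% Tween 80 in 90% saline. Serial retrobulbar blood samples were quantified by LC-MS. Parameters were derived from mean plasma concentrations by noncompartmental analysis. For the disulfate salt, values are based on the active free base measured.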

Candida albicans [23] = test: Antimicrobial activity against fluconazole-resistant Candida albicans 103 infected in ICR mouse assessed as mean survival days at 3.2 mg/kg, po qd for 5 days starting 2 hrs post infection (reference value: 1.5 +/- 0.53 days); type: functional
Candida albicans [24] = test: Antimicrobial activity against Candida albicans SC5314 infected in ICR mouse assessed as mean survival days at 3.2 mg/kg, po qd for 5 days starting 2 hrs post infection (reference value: 5.2 +/- 2.35 days starting 2 hrs post infection); type: functional
[25] = Half life in Sprague-Dawley rat at 10 mg/kg, po; type: ADME, organism-based; design: dose 10 mg/kg, route oral; conditions: in vivo; in short: as §4
[26] = Clearance in Sprague-Dawley rat at 3 mg/kg, iv; type: ADME, organism-based; design: dose 3 mg/kg, route intravenous; conditions: in vivo; in short: as §4
[27] = Intrinsic clearance in Sprague-Dawley rat liver microsomes assessed per mg protein at 0.1 uM by LC/MS/MS analysis; type: ADME; in short: as §3
[28] = Tmax in Sprague-Dawley rat at 10 mg/kg, po; type: ADME, organism-based; design: dose 10 mg/kg, route oral; conditions: in vivo; in short: as §4
Candida albicans [29] = test: Antimicrobial activity against Candida albicans SC5314 infected in ICR mouse assessed as mean survival days at 0.32 mg/kg, po qd for 5 days starting 2 hrs post infection (reference value: 5.2 +/- 2.35 days starting 2 hrs post infection); type: functional
[30] = target: Voltage-gated inwardly rectifying potassium channel KCNH2 (Homo sapiens, UniProt Q12809); test: Inhibition of human ERG expressed in CHO cells by whole-cell patch clamp assay; type: cell-based
[31] = AUC (0 to infinity) in Sprague-Dawley rat at 10 mg/kg, po; type: ADME, organism-based; design: time infinity, dose 10 mg/kg, route oral; conditions: plasma; in short: as §4
[32] = Oral bioavailability in Sprague-Dawley rat at 10 mg/kg; type: ADME, organism-based; conditions: in vivo; in short: as §4
Candida albicans [33] = test: Antimicrobial activity against fluconazole-resistant Candida albicans 103 infected in ICR mouse assessed as mean survival days at 0.32 mg/kg, po qd for 5 days starting 2 hrs post infection (reference value: 1.5 +/- 0.53 days); type: functional
Candida albicans [34] = test: Antimicrobial activity against fluconazole-resistant Candida albicans 103 infected in ICR mouse assessed as mean survival days at 10 mg/kg, po qd for 5 days starting 2 hrs post infection (reference value: 1.5 +/- 0.53 days); type: functional
[35] = AUC (0 to infinity) in Sprague-Dawley rat at 3 mg/kg, iv; type: ADME, organism-based; design: time infinity, dose 3 mg/kg, route intravenous; conditions: plasma; in short: as §4
[36] = Half life in Sprague-Dawley rat at 3 mg/kg, iv; type: ADME, organism-based; design: dose 3 mg/kg, route intravenous; conditions: in vivo; in short: as §4
Candida albicans [37] = test: Antimicrobial activity against Candida albicans SC5314 infected in ICR mouse assessed as mean survival days at 1 mg/kg, po qd for 5 days starting 2 hrs post infection (reference value: 5.2 +/- 2.35 days starting 2 hrs post infection); type: functional
Candida albicans [38] = test: Antimicrobial activity against Candida albicans SC5314 infected in ICR mouse assessed as mean survival days at 10 mg/kg, po qd for 5 days starting 2 hrs post infection (reference value: 5.2 +/- 2.35 days starting 2 hrs post infection); type: functional
Candida albicans [39] = test: Antimicrobial activity against fluconazole-resistant Candida albicans 103 infected in ICR mouse assessed as mean survival days at 1 mg/kg, po qd for 5 days starting 2 hrs post infection (reference value: 1.5 +/- 0.53 days); type: functional
[40] = Clearance in Sprague-Dawley rat at 5 mg/kg, iv; type: ADME, organism-based; design: dose 5 mg/kg, route intravenous; conditions: in vivo; in short: as §4
Candida albicans [41] = test: Antimicrobial activity against Candida albicans SC5314 infected in ICR mouse assessed as mean survival days at 10 mg/kg, iv qd for 5 days starting 2 hrs post infection (reference value: 9.0 +/- 0.67 days); type: functional
[42] = Half life in Sprague-Dawley rat at 5 mg/kg, iv; type: ADME, organism-based; design: dose 5 mg/kg, route intravenous; conditions: in vivo; in short: as §4
Candida albicans [43] = test: Antimicrobial activity against Candida albicans SC5314 infected in ICR mouse assessed as mean survival days at 3.2 mg/kg, iv qd for 5 days starting 2 hrs post infection (reference value: 9.0 +/- 0.67 days); type: functional
Candida albicans [44] = test: Antimicrobial activity against Candida albicans SC5314 infected in ICR mouse assessed as mean survival days at 1 mg/kg, iv qd for 5 days starting 2 hrs post infection (reference value: 9.0 +/- 0.67 days); type: functional
Hepatocyte = test: Cytotoxicity against rat hepatocytes assessed as reduction in survival rate at 5 to 40 uM after 48 hrs by SRB assay; type: cell-based
Candida albicans [45] = test: Antimicrobial activity against Candida albicans SC5314 infected in ICR mouse assessed as mean survival days at 0.32 mg/kg, iv qd for 5 days starting 2 hrs post infection (reference value: 9.0 +/- 0.67 days); type: functional
[46] = AUC (0 to infinity) in Sprague-Dawley rat at 5 mg/kg, iv; type: ADME, organism-based; design: dose 5 mg/kg, route intravenous, time infinity; conditions: plasma; in short: as §4

Sequence of Voltage-gated inwardly rectifying potassium channel KCNH2 (Q12809 whole entry): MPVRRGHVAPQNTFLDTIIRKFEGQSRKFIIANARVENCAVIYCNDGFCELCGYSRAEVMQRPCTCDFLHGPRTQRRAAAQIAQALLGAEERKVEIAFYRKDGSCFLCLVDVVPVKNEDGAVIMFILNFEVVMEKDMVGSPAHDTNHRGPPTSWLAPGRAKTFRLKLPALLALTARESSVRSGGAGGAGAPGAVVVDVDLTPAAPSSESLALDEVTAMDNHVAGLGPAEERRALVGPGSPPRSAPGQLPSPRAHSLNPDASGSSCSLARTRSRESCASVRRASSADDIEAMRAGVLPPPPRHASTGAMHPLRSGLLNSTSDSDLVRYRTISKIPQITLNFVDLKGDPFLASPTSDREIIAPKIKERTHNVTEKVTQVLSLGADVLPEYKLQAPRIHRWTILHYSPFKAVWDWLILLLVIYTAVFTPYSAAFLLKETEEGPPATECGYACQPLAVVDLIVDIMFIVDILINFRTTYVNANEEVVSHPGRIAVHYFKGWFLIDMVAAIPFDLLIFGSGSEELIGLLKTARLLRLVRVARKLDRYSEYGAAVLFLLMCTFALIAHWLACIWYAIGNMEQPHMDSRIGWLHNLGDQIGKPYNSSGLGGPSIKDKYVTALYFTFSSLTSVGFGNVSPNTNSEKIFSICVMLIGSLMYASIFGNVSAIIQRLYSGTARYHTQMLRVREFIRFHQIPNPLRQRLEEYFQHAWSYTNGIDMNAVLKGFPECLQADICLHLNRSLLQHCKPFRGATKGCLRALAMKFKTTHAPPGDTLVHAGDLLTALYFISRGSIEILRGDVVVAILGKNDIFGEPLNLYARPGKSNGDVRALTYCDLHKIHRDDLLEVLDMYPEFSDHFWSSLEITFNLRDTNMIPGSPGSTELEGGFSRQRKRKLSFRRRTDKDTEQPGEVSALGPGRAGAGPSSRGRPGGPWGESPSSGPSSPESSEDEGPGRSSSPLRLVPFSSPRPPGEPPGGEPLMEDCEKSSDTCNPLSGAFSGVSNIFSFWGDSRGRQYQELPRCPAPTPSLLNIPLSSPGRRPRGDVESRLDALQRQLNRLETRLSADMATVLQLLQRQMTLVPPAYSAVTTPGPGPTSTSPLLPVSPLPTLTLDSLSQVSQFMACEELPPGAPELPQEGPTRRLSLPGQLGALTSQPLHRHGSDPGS

Row | SMILES | MIC (Candida albicans [3]) | MIC (Candida albicans [6]) | MIC (Cryptococcus neoformans [8]) | MIC (Candida albicans [9]) | MIC (Nakaseomyces glabratus [10]) | MIC (Aspergillus fumigatus) | MIC (Candida parapsilosis [13]) | MIC (Candida albicans [15]) | MIC (Candida albicans [17]) | MIC (Candida albicans [18]) | MIC (Candida albicans [19]) | half-life at 0.1 µM [21] | Cmax [22] | half-life [25] | microsomal CLint at 0.1 µM [27] | Tmax [28] | AUC(0-inf) [31] | bioavailability [32] | also measured
1 | C[C@@H](N1CCn2cc(-c3ccccc3)nc2C1)[C@](O)(Cn1cncn1)c1ccc(F)cc1F | 0.125 µg/mL (≈ 0.277 µM) | 0.0625 µg/mL (≈ 0.139 µM) | 0.0312 µg/mL (≈ 0.0694 µM) | 0.0625 µg/mL (≈ 0.139 µM) | 0.0312 µg/mL (≈ 0.0694 µM) | 16 µg/mL (≈ 35.5 µM) | 0.0625 µg/mL (≈ 0.139 µM) | > 32 µg/mL | > 32 µg/mL | > 32 µg/mL | 0.5 µg/mL (≈ 1.11 µM) |  |  |  |  |  |  |  | Ratio (Cryptococcus neoformans [1]): 2; Ratio (Candida albicans [2]): 16; Ratio (Candida parapsilosis [4]): 2; Ratio (Cryptococcus neoformans [5]): 2; Ratio (Candida albicans [7]): 16; Ratio (Nakaseomyces glabratus [11]): 2; Ratio (Candida albicans [12]): 16; Ratio (Candida parapsilosis [14]): 2; Ratio (Nakaseomyces glabratus [16]): 2
2 | C[C@@H](N1CCn2nc(-c3ccc(C#N)nc3)nc2C1)[C@](O)(Cn1cncn1)c1ccc(F)cc1F | ≤ 0.0312 µg/mL | 0.0156 µg/mL (≈ 0.0327 µM) | 0.0078 µg/mL (≈ 0.0163 µM) | 0.0156 µg/mL (≈ 0.0327 µM) | 0.0078 µg/mL (≈ 0.0163 µM) | 1 µg/mL (≈ 2.09 µM) | 0.0156 µg/mL (≈ 0.0327 µM) | 8 µg/mL (≈ 16.8 µM) | > 16 µg/mL | > 16 µg/mL | 0.0625 µg/mL (≈ 0.131 µM) | 430 min | 1420 ng/mL | 218 min | 5 µL/min/mg | 105 min | 7910 ng·h/mL | 105% | solubility [20]: 44 µg/mL (≈ 92.2 µM); Survival (Candida albicans [23]): 3.6 days; Survival (Candida albicans [24]): 14.1 days; clearance [26]: 22.7 mL/min/kg; Survival (Candida albicans [29]): 8 days; IC50 [30]: > 40 µM; Survival (Candida albicans [33]): 1.7 days; Survival (Candida albicans [34]): 8.3 days; AUC(0-inf) [35]: 2240 ng·h/mL; half-life [36]: 72 min; Survival (Candida albicans [37]): 12.3 days; Survival (Candida albicans [38]): 18.1 days; Survival (Candida albicans [39]): 2 days
3 | C[C@@H](N1CCc2nc(-c3cncnc3)sc2C1)[C@](O)(Cn1cncn1)c1ccc(F)cc1F.O.O=S(=O)(O)O |  |  |  |  |  |  |  |  |  |  |  | 32.4 min | 164 ng/mL | 27.6 min | 65 µL/min/mg | 15 min | 141 ng·h/mL | 5.8% | clearance [40]: 72.5 mL/min/kg; Survival (Candida albicans [41]): 11.1 days; half-life [42]: 25.2 min; Survival (Candida albicans [43]): 9.8 days; Survival (Candida albicans [44]): 7.8 days; Activity (Hepatocyte): Non-toxic; Survival (Candida albicans [45]): 8.8 days; AUC(0-inf) [46]: 1190 ng·h/mL
